Source: PubChem BioAssay
Casp6 inh = blocks human caspase-6 cleavage activity; P55212; purified caspase-6, Z-VEID-R110 cleavage fluorescence; inhibition, % at 12.5 µM; 350,000 compounds, 0.53% hits; AID 686996;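 active = mean inhibition across replicates at least about 35%, with every replicate also reaching that limit, limit read from the data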;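 also: 0% = median of neutral control wells and 100% = no fluorescence left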
rRNA inh HTS = inhibits bacterial ribosomal RNA function over humanized ribosomes; 350,000 compounds, 1.6% hits; E. coli WT GFP vs humanized-ribosome RFP mutants, fluorescence, 24 h; stronger effect = lower value; DMSO median 0, no signal -100; GFP signal change (wild-type ribosome), % (no concentration beside the values); AID 720706;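 active = significant combined selectivity score with lowered wild-type GFP, culture density cut under 30%, mutant RFP and density less affected; inactive = any of these conditions unmet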
ERAP1 HTS inh = inhibitors of human ERAP1 aminopeptidase; Q9NZ08; recombinant ERAP1, Leu-AMC fluorescence, 60 min; inhibition, % at 10.7 µM; 340,000 compounds, 0.15% hits;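 active = mean replicate inhibition of at least 30%, or all replicates individually reaching that 30% level; inactive = mean below 30% and not every replicate reaching it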;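 also: 0% = neutral control wells and 100% = L-leucinethiol positive control wells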
Target sequence (Q9NZ08 whole entry, looked up): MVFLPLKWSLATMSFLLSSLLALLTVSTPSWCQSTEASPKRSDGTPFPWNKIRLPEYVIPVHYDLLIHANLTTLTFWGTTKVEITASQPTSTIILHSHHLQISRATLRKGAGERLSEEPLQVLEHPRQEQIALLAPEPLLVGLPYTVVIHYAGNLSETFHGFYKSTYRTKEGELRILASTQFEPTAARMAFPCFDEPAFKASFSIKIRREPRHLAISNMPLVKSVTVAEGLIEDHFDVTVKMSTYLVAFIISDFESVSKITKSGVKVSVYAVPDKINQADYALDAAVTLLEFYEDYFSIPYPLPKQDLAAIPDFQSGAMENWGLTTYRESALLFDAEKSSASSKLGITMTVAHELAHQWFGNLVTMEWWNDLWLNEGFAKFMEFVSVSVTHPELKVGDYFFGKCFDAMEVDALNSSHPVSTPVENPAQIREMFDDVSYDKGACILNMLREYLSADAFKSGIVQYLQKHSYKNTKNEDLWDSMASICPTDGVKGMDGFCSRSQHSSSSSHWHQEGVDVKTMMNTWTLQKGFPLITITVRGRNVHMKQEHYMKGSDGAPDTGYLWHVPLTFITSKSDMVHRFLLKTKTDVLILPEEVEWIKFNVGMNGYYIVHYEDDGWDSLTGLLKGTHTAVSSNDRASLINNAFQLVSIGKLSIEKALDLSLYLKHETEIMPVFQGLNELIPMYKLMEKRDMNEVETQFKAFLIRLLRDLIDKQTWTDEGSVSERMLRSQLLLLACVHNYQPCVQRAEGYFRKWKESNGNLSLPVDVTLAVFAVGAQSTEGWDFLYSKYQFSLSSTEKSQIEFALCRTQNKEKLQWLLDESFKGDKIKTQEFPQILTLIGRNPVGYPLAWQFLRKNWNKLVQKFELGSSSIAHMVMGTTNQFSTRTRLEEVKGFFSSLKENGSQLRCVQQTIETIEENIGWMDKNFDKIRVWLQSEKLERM
PGC1a acetyl inh = lowers PGC1a acetylation signal in U2OS cells; AlphaScreen anti-acetyl-lysine; with virally co-expressed GCN5 acetyltransferase; inhibition, % at 15.6 µM; 350,000 compounds, 0.17% hits;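 active = every replicate shows inhibition of at least 40%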;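 also: 0% = neutral control wells and 100% = positive control wells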
S100A4 inh HTS = blocks human S100A4 binding to myosin IIA peptide; 360,000 compounds, 0.14% hits; inhibition, % at 10.7 µM; S100A4/TAMRA-MyoIIA peptide fluorescence polarization; P26447;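 active = mean inhibition of at least 70% across replicates, with every replicate also reaching that level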
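Material: S100A4 monomer (human). Medium: Calcium-containing HEPES buffer, pH 7.2. Probe or stimulus: labelled myosin peptide probe, 5 nM. Compound dosing: one concentration per compound. Timing: polarization read 5 min after assay mix addition, stable 5–60 min. Benchmarks: DMSO as neutral control, TFP as positive control.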
ARNT-TACC3 inh = disruptors of human ARNT/TACC3 interaction. Q9Y6A5. AlphaScreen His-ARNT PAS-B/GST-TACC3 binding, luminescence; TACC3 fragment carries E629A point mutation. inhibition, % at 9.99 µM. 390,000 compounds, 0.66% hits. AID 623870;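 active = mean inhibition of replicates at least 50% and at least half of replicates each reaching 50%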;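 also: 0% = complete ARNT plus TACC3 wells and 100% = ARNT alone without TACC3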
ARNT Alpha ctr-1 = AlphaScreen artifact in ARNT/TACC3 counter-screen; shares compounds with ARNT-TACC3 inh; His-ARNT PASB-GST AlphaScreen artifact counter-screen, luminescence; AC50, µM (highest dose often 68 µM), for inactives: top-dose activity change, negative = signal decrease; 1,200 compounds, 50% hits;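 active = every separate test run was called active for a drop in luminescence, with AC50 within twice the top valid dose, actives reach about 71 µM in these data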
ARNT Alpha ctr-2 = AlphaScreen artifact flagged for ARNT-TACC3 inhibitors. Dual-tagged His-ARNT PASB-GST AlphaScreen artifact counter-screen. shares compounds with ARNT-TACC3 inh. AC50, µM. 45 compounds, 70% hits;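 active = luminescence drop, with half-maximal potency fitted within twice the sample's top valid dose, cut at about 70 µM in these data; inactive = the rest, including signal moving the wrong way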
* hit, by the source's call; . = no result shown; + = active, no number; [ ] = remark or other dose. Sampled rows, rich in hits. Any-hit rate of the full collection: about 2.4%.

SMILES	Casp6 inh	rRNA inh HTS	ERAP1 HTS inh	PGC1a acetyl inh	S100A4 inh HTS	ARNT-TACC3 inh	ARNT Alpha ctr-1	others
CC(=O)N(C)C[C@@H]1Oc2ncccc2C(=O)N(C)C[C@H]1C	.	0.7	.	.	.	.	.
C[C@H]1CN([C@@H](C)CO)C(=O)Cc2cc(NS(=O)(=O)c3cn(C)cn3)ccc2O[C@H]1CN(C)S(=O)(=O)c1cccs1	.	-0.3	1.9	6.6	8.2	-2.3	.
Cc1cc(C)c(C(N)=O)c(Nc2cccc3ccccc23)n1	.	.	.	28.3	.	68.1*	-8.9%
CC(C)CN(CC(C)C)C(=O)COn1nnc2ccc(S(=O)(=O)N3CCOCC3)cc21	-0.9	5.2	-1.2	0.1	6.5	-0.7	.
O=C(Nc1ccccc1)Nc1ccc2c(c1)[C@H]1C[C@@H](CC(=O)N3CCOCC3)O[C@@H](CO)[C@H]1O2	.	1.7	.	-5.4	.	1.8	.
Cc1ccc(-c2ccc(C3[C@@H]4CN(S(=O)(=O)c5ccccc5)C[C@H]3N4)cc2)cc1 (stereo partly drawn)	-2.6	1.1	0.8	-11.3	-0.4	.	.
COc1ccccc1OCCNC(=O)c1ccccc1C	.	.	.	-8.4	.	-44.8	.
COc1ccc2c(c1OC)CN(C)CCc1cc3c(cc1C(O)C2)OCO3 (stereo not drawn)	.	.	.	11.0	.	-2.6	.
O=C(CSc1n[nH]c(-c2ccccn2)n1)Nc1ccc(Cl)cc1	-0.8	-53.4	0.5	-1.2	0.0	67.7*	32.2µM*	ARNT Alpha ctr-2=11.3*
O=C(N[C@H]1CC[C@@H](CCn2cc(-c3ccccn3)nn2)O[C@H]1CO)c1ccc(F)cc1	-3.7	1.8	-4.5	-7.9	-1.9	60.4*	43.1µM*
COc1cc(C)c(CN2CCSCC2)cc1C	-0.5	8.1	-1.3	-11.8	1.3	-26.7	.
CCCC(=O)Nc1ccc2c(c1)OC[C@H](C)N(CCC(F)(F)F)C[C@H](C)[C@H](OC)CN(C)C2=O	0.8	-4.1	-2.3	6.8	3.3	0.2	.
O=C1C2CCCCN2C(=O)N1CCCCN1CCN(c2cccc(Br)c2)CC1 (stereo not drawn)	1.0	-1.6	-0.2	16.8	-1.4	+	-13.1%
CC(=O)NC(c1ccco1)c1cc(F)c2cccnc2c1O (stereo not drawn)	4.5	18.8	-0.7	.	-8.8	57.5*	45.4µM*
Cc1ccccc1/C=N/Nc1ncnc2nc[nH]c12	-1.8	1.6	1.1	-11.1	5.0	28.7	.
O=C(CSc1ccc2nnc(-c3ccccn3)n2n1)Nc1ccc(F)cc1F	-2.0	9.5	0.3	.	0.0	53.0*	-33.8%
Cc1ccc(-c2ccc([C@@H]3[C@H]4CN(C(=O)c5ccc(F)cc5)CCCCN4[C@H]3CO)cc2)cc1	.	-7.0	.	-9.5	.	2.8	.
O=C(CNS(=O)(=O)c1ccc([N+](=O)[O-])cc1)N/N=C/c1ccc(O)cc1O	-9.6	5.2	1.2	-18.2	47.5	62.7*	-13.4%
O=C(N[C@H]1CC[C@@H](CCn2cc(-c3ccccn3)nn2)O[C@@H]1CO)c1ccc(F)cc1	-4.3	1.6	-4.1	0.3	0.7	112.0*	44.9µM*
COc1ccc(NC(=O)N(C)C[C@@H]2Oc3ccc(NC(=O)NC(C)C)cc3C(=O)N([C@@H](C)CO)C[C@H]2C)cc1	-3.5	2.7	-0.6	3.8	0.2	-1.2	.
N[C@H]1CC[C@@H](CCn2cc(-c3ccccn3)nn2)O[C@H]1CO	0.3	-0.1	2.4	9.4	5.0	74.8*	6.03µM*
COc1ccccc1Nc1nc(C)cc(C)c1C(N)=O	.	.	.	-23.6	.	.	.
C[C@H]1CN([C@@H](C)CO)C(=O)Cc2cc(N(C)C)ccc2O[C@@H]1CN(C)C	0.1	1.1	1.6	-3.9	12.6	-4.4	.
Cc1cc(C(=O)Nc2cccc3c2O[C@@H](CN(C)C(=O)Nc2ccccc2)[C@H](C)CN([C@H](C)CO)C3=O)n(C)n1	4.8	2.6	2.1	-3.0	-5.8	-1.5	.
CCOC(=O)c1nc(S(C)(=O)=O)ncc1N1CCOCC1	.	.	.	9.1	.	-4.4	.
SMILES	Casp6 inh	rRNA inh HTS	ERAP1 HTS inh	PGC1a acetyl inh	S100A4 inh HTS	ARNT-TACC3 inh	ARNT Alpha ctr-1	others
CCN(CC)S(=O)(=O)c1ccc(/C=C/C(=O)O)cc1	2.1	6.9	-4.6	0.9	0.3	-6.2	.
COc1ccc(NC(=O)N(C)C[C@H]2Oc3ccc(NC(=O)CCCCCC(=O)Nc4ccccc4N)cc3CC(=O)N([C@H](C)CO)C[C@@H]2C)cc1	1.9	-4.8	0.0	-8.1	8.9	.	.
CC(C)CC(=O)NC(c1cccs1)c1ccc2cccnc2c1O (stereo not drawn)	.	.	.	11.7	.	.	.	ARNT Alpha ctr-2=6.98*
COc1ccc(/C(C)=N\NC(=O)c2ccc3c(c2)OCO3)cc1OC	-0.5	3.9	-0.6	.	0.4	.	.
COc1ccc(OC)c(NC(=O)CSc2ccc3nnc(-c4ccccn4)n3n2)c1	0.7	-1.5	4.2	.	6.6	53.3*	-30.2%
COc1cc(-c2nnc(NC(=O)c3ccco3)o2)cc(OC)c1OC	-0.7	-12.4	-2.1	2.1	-3.1	43.0*	-13.4%
CN(CC(=O)Nc1ccc(F)cc1)C(=O)c1cccc(S(=O)(=O)N2CCN(c3ccccc3)CC2)c1	2.6	-7.2	3.3	.	-5.7	14.0	.
CC(=O)N1CN(Cc2ccccn2)Cc2c1sc1c2CCCC1	.	.	.	13.6	.	71.2*	-15.1%
C[C@@H]1CCCCO[C@H](CN(C)Cc2ccc(Cl)c(Cl)c2)[C@@H](C)CN([C@@H](C)CO)C(=O)c2cc(NC(=O)Nc3ccc4c(c3)OCO4)ccc2O1	-2.5	-1.4	-0.9	-5.3	10.3	6.6	.
O=C(CSc1nc2ccc(NC(=O)CSc3nnnn3-c3ccccc3)cc2s1)Nc1ccccc1	.	.	.	-5.2	.	-3.0	.
CC(C)C[C@@H]1NC(=O)[C@@H]2C[C@H](C(=O)NCc3ccc(F)cc3)[C@H](c3ccc(O)cc3)N2C1=O	-0.6	.	3.5	-1.1	-12.9	2.1	.
CCOC(=O)C1=C(C)Nc2ccc(C)cc2S1	.	.	.	10.7	.	-0.4	.
COc1ccc(NC(=O)CSc2nnc(-c3ccccn3)n2N)cc1	.	.	.	.	.	55.1*	-33.8%
O=C(Nc1nnc(-c2cccs2)o1)c1ccco1	2.1	7.9	.	0.9	-3.7	51.1*	-19.8%
COc1ccc2c3c([nH]c2c1)[C@@H](CO)N(Cc1ccccc1F)CC31CN(C(=O)C2CCC2)C1	-4.9	-4.5	.	11.4	-7.5	.	.
COc1ccc2cc1Oc1ccc(cc1)C[C@H]1c3cc(c(OC)cc3CCN1C)Oc1c(OC)c(OC)cc3c1[C@@H](C2)N(C)CC3	2.2	-6.7	6.6	13.0	-6.6	30.1*	-21.3%
